Assay outcomes as filed in PubChem.
DENV2 CPE – inhibitors of DENV2 cytopathic effect, primary screen, cell-based, plate reader, single concentration; DENV2-infected cells, cytopathic effect rescue; actives 1.7% (n = 350,000); CPE inhibition, % at 9.99 µM; in the data active = CPE inhibition above about 20%, passing the limit was not always enough; inconclusive = no clear call, values can overlap the other calls; tested in BHK-21 cells
SIRT5 block – SIRT5 desuccinylase inhibitors, primary screen, biochemical, fluorescence imaging, single point, set 5; Purified SirT5, succinyl-peptide AMC, trypsin-coupled fluorescence; inhibition, % at 15 µM; actives 1.1% (n = 330,000); in the data active = inhibition above about 15%; inconclusive = no clear call, values can overlap the other calls
Target sequence (Q9NXA8 whole entry, looked up): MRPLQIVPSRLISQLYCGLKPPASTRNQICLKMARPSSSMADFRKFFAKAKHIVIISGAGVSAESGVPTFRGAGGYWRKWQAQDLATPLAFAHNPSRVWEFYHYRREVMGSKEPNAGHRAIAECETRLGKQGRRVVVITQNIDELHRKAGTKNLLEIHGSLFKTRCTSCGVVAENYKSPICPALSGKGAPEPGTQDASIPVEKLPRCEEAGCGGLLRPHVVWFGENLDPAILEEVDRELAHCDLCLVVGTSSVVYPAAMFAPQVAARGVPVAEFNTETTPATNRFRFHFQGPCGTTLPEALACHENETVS
MLL AF4-AF9 inh – inhibitors of AF4 peptide binding to AF9, primary screen, biochemical, AlphaScreen, biotin-AF4 peptide, FLAG-AF9, single point. actives 0.47% (n = 350,000). inhibition, % at 10 µM. Protein AF-9 (Homo sapiens), P42568;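 active = every replicate reaching a set inhibition limit, whatever the replicate mean, cut at about 25% in these data; inconclusive = mean inhibition reaches that limit but some replicates miss it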
S100A4 inh HTS – inhibitors of S100A4-myosin IIA peptide binding, primary screen, biochemical, fluorescence polarization, TAMRA-MyoIIA peptide; inhibition, % at 10.7 µM; actives 0.14% (n = 360,000);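 active = mean inhibition of at least 70% across replicates, with every replicate also reaching that level; inconclusive = mean inhibition reaches 70% but some replicates fall short; inactive = mean inhibition below 70%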
Target sequence (P26447 whole entry, looked up): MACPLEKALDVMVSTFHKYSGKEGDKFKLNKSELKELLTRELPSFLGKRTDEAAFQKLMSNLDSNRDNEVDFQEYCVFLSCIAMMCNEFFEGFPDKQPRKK
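Material: S100A4 monomer protein | Medium: HEPES pH 7.2 with CaCl2, KCl, NaCl, DTT, Triton | Reagent: Labelled myosin peptide probe, 5 nM | Doses: One dose per compound | Times: 5 min incubation before reading | Benchmarks: Neutral control DMSO, positive control TFP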
CaV13 FRET inh – Primary screen for inhibitors of IQ motif and Ca2+-dependent inactivation inhibitor domain binding in CACNA1D, Förster resonance energy transfer in living cells, … | HEK cells, CFP/YFP FRET ICDI-IQ, plate reader, 10 min; percent FRET-ratio fall versus neutral wells | inhibition, % at 12.3 µM | actives 0.098% (n = 340,000);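 active = mean replicate inhibition of at least 30% and at least 1% of replicates passing that level; inconclusive = only one of the two criteria is met; inactive = neither criterion is met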
Of the large screens only hits and unclear results are named; the others gave an inactive call; ! = a repeat was not active. Hits are enriched below; roughly 2.7% of the tested compounds scored in any of these assays.

C[C@@H]1CCCCO[C@@H](CN(C)C(=O)CCCN(C)C)[C@@H](C)CN([C@H](C)CO)C(=O)c2cc(NS(=O)(=O)c3ccc(Cl)cc3)ccc2O1	none (no result: CaV13 FRET inh)
COc1ccc(NC(=O)Nc2ccc3c(c2)C(=O)N([C@H](C)CO)C[C@H](C)[C@H](CN(C)Cc2ccc(-c4ccccc4)cc2)O3)cc1	DENV2 CPE inconclusive (no result: CaV13 FRET inh)
CN1CCN(C(=O)C[C@@H]2CC[C@@H]3[C@H](COC[C@@H](O)CN3CC3CCCC3)O2)CC1	none (no result: CaV13 FRET inh)
Cc1ccc(NC(=O)CCCCCC2NC(=O)NC2C)cc1 (configuration not stated)	MLL AF4-AF9 inh 97
C[C@@H]1CN([C@H](C)CO)C(=O)c2cc(C#Cc3ccc(F)cc3)cnc2O[C@H]1CN(C)C	none (no result: CaV13 FRET inh)
COC(=O)C1=C(C(=O)OC)[C@@H]2Nc3ccccc3[C@@]23C[C@@H](C(=O)OC)N(C(=O)c2cccs2)C3=N1	DENV2 CPE 68 (no result: SIRT5 block, MLL AF4-AF9 inh)
CCC(=O)N1[C@H](CO)[C@@H](c2ccccc2)C12CN(CC1CCOCC1)C2	none (no result: CaV13 FRET inh)
CCC(C)(C)c1ccc(OCCCC[n+]2ccccc2)c(C(C)(C)CC)c1	MLL AF4-AF9 inh 30
C[C@@H]1CN([C@H](C)CO)C(=O)c2cc(NC(=O)NC3CCCCC3)ccc2O[C@@H]1CN(C)Cc1ccncc1	DENV2 CPE 30 (no result: CaV13 FRET inh)
O=C(CCN1CCCCC1)N[C@H]1CC[C@H](CCNS(=O)(=O)c2ccc(Cl)cc2)O[C@H]1CO	none (no result: CaV13 FRET inh)
O=C(C[C@H]1CC[C@H]2[C@@H](COC[C@H](O)CN2C(=O)Nc2ccc(F)cc2)O1)NC1Cc2ccccc2C1	DENV2 CPE 43 (no result: CaV13 FRET inh)
COc1ccc2c3c(n(C)c2c1)[C@H](CO)N(C(=O)Nc1ccc(F)cc1)CC31CN(C(=O)c2cccnc2)C1	DENV2 CPE 25 (no result: CaV13 FRET inh)
CCOC(=O)C1(CCOC)CCN(Cc2cnc(-c3cccc(C)c3)nc2)CC1	SIRT5 block 20
Cc1cccc(C)c1NC(=O)CN1CCN(C(=O)C2CCC2)CC1	none
CC(C)C#Cc1ccc([C@@H]2[C@@H](CO)N3C(=O)CN(C(=O)NC4CCCC4)C[C@H]23)cc1	none (no result: CaV13 FRET inh)
COc1ccc(N2CCN(Cc3nc4c(c(=O)[nH]c(=O)n4C)n3Cc3cccc(Cl)c3)CC2)cc1	DENV2 CPE 98
CC(C)CC#Cc1cnc2c(c1)C(=O)N([C@H](C)CO)C[C@H](C)[C@H](CN(C)C(=O)CC1CC1)O2	none (no result: DENV2 CPE, SIRT5 block, S100A4 inh HTS, CaV13 FRET inh)
Cn1ccc2c(-c3ccc(C(C)(C)C)cc3)cc3c(c21)C1CCC3C1 (configuration not stated)	DENV2 CPE 21 (no result: SIRT5 block)
C=CCNC(=O)COC(=O)COc1ccc(Cl)cc1	none
CC(CN1CCN(Cc2ccccc2)CC1)c1ccccc1 (configuration not stated)	none
CC(C)NC(=O)Nc1cccc2c1O[C@H](CN(C)C(=O)Nc1ccccc1)[C@@H](C)CN([C@@H](C)CO)C2=O	DENV2 CPE 47.5 (no result: CaV13 FRET inh)
CCCNC(=O)N[C@@H]1CC[C@H](CCn2cc(C3CCCCC3)nn2)O[C@@H]1CO	SIRT5 block 17 (no result: CaV13 FRET inh)
CCN(CC)CCN1C(=O)C(O)=C(C(C)=O)C1c1ccccc1[N+](=O)[O-] (configuration not stated)	none (no result: SIRT5 block)
COc1ccc(CC(=O)Nc2ccc(S(=O)(=O)Nc3cc(C)nc(C)n3)cc2)cc1OC	DENV2 CPE 29.6
COc1ccc2c3c(n(C)c2c1)[C@@H](CO)N(C(=O)Nc1ccc(F)cc1)CC31CCN(C(=O)Cc2ccncc2)CC1	DENV2 CPE 40 (no result: SIRT5 block, CaV13 FRET inh)
O=c1c(O)cccc2cc(O)c(O)c(O)c12	SIRT5 block 33
COC(=O)C[C@H]1C[C@@H]2c3cc(NC(=O)NC4CCCCC4)ccc3O[C@@H]2[C@@H](CO)O1	none (no result: CaV13 FRET inh)
CCC(=O)N1[C@@H](CO)[C@@H](c2ccc(-c3ccccc3C)cc2)C12CN(C(C)=O)C2	DENV2 CPE 60.1 (no result: CaV13 FRET inh)
CCC(=O)N1C[C@@H]2[C@H](c3ccccc31)[C@@H](CO)N2C(=O)CC	S100A4 inh HTS 73.3 (no result: CaV13 FRET inh)
CCO[C@H]1OC(C(=O)NC2CC2)=C[C@@H](c2ccc(C(F)(F)F)cc2)[C@@H]1CCCO	DENV2 CPE 25!
CO[C@H]1CN(C)C(=O)c2ccc(NC(=O)c3ccccc3)cc2OC[C@@H](C)N(C(=O)CN(C)C)C[C@H]1C	none (no result: CaV13 FRET inh)
CCN1C(=O)[C@H]2[C@@H](c3ccc(-c4ccc5c(c4)OCO5)c(OC)c3)N[C@@](C)(C(=O)OC)[C@H]2C1=O	S100A4 inh HTS 99 (no result: DENV2 CPE, SIRT5 block)
CCCCCC(=O)N1C[C@H](n2cc(COC(=O)c3ccccc3)nn2)[C@@H](O)C[C@@H]1c1ccc(C)cc1	none
O=C(c1cccc([N+](=O)[O-])c1)N1CCc2ccccc21	none
CNC[C@@H]1OCCCC[C@@H](C)Oc2ccc(NC(=O)Nc3c(C)noc3C)cc2C(=O)N([C@H](C)CO)C[C@H]1C	DENV2 CPE 22 (no result: CaV13 FRET inh)
COc1cccc(NC(=O)N2CC(=O)N3[C@H](C2)[C@@H](c2ccc(C#CC4CCCC4)cc2)[C@@H]3CO)c1	DENV2 CPE 37.5, SIRT5 block 15.7 (no result: CaV13 FRET inh)
COc1ccc2c3c(n(C)c2c1)[C@H](CO)N(Cc1ccncc1)CC31CCN(C(=O)Cc2ccncc2)CC1	DENV2 CPE 77 (no result: SIRT5 block, CaV13 FRET inh)
CCC(C)C(=O)OC1CCC=C2C=CC(C)C(CCC3CC(O)CC(=O)O3)C21 (configuration not stated)	none
O=C(C[C@@H]1CC[C@@H]2[C@H](COC[C@@H](O)CN2C(=O)c2cnccn2)O1)NCc1ccc(Cl)cc1	none (no result: CaV13 FRET inh)
Cc1cc2nc(CCl)cc(=O)n2[nH]1	none
Cc1ccc(NC(=O)c2sc(N)nc2-c2ccc([N+](=O)[O-])cc2)cc1C	none
CCS(=O)(=O)N1CCCCN2[C@H](C1)[C@H](c1ccc(C#Cc3ccccn3)cc1)[C@@H]2CO	DENV2 CPE 52 (no result: CaV13 FRET inh)
CC(C)c1cn(CC[C@@H]2CC[C@H](NS(=O)(=O)Cc3ccccc3)[C@H](CO)O2)nn1	DENV2 CPE inconclusive (no result: CaV13 FRET inh)
CC(C)C[C@@H](CO)N1CCN(Cc2ccccc2)CCC1=O	none (no result: DENV2 CPE, SIRT5 block, MLL AF4-AF9 inh, S100A4 inh HTS)
COc1ccccc1CN1C[C@@H]2N[C@H](C1)C2c1ccc(-c2ccccc2)cc1 (some centres not stated)	none (no result: CaV13 FRET inh)
O=C(N[C@H]1CC[C@@H](CCNS(=O)(=O)c2ccc(Cl)cc2)O[C@@H]1CO)c1ccccn1	DENV2 CPE 53 (no result: CaV13 FRET inh)
Cc1c(Cl)c(C(=O)N2CCCC2)nn1C	DENV2 CPE 121
O=[N+]([O-])c1ccc(C[n+]2cccc(O)c2)cc1	DENV2 CPE 67 (no result: SIRT5 block, MLL AF4-AF9 inh)
